Experimental data gathered from unrelated publications.
Each line is one published result; the experiments were not run side by side.
ABHD6: Monoacylglycerol lipase ABHD6 (ABHD6, Homo sapiens, UniProt Q9BV23)
DRD4: D(4) dopamine receptor (DRD4, Homo sapiens, UniProt P21917)
PI4KA: Phosphatidylinositol 4-kinase alpha (PI4KA, Homo sapiens, UniProt P42356)

`O=C(c1ccc(F)cc1)N(Cc1ccccc1)C1CCCCC1` has an inhibition of 1% (D(4) dopamine receptor (DRD4, Homo sapiens, UniProt P21917, del265-296); cell-free assay; 10 µM).
With `O=C(Oc1nsnc1N1CCN(c2ccccc2)CC1)N1CCCCC1` the inhibition was 40% (ABHD6; enzyme activity; inhibitor; fluorescence; 1 µM; lysate).
For `CCN(CC)c1ccc(C2Nc3ccc(C(=O)c4ccccc4)cc3NC3=C2C(=O)CC(C)(C)C3)cc1` (stereo not shown), the inhibition was 100% (DRD4; ligand displacement; radioligand; 10 µM).
For `Cn1cnc(Br)c1C1=CN(c2ncnc3[nH]cnc23)CCS1`, the inhibition was 29.5% (Mitogen-activated protein kinase kinase kinase 19 (MAP3K19, Homo sapiens, UniProt Q56UN5); enzyme activity; inhibitor; radiometric; 50 nM).
With `O=C(Nc1ccc(S(=O)(=O)N2CCC(Cl)CC2)cc1)c1ccc([N+](=O)[O-])o1` the inhibition was 1% (DRD4; ligand displacement; radioligand; 10 µM).
The inhibition of `CN(C)C1CCN(CC#Cc2nn(C3CCCC3)c3nc(NCc4ccccc4)ncc23)C1` (stereo not shown) is reported as 5% (Protein kinase C iota type (PRKCI, Homo sapiens, UniProt P41743); enzyme activity; inhibitor; FRET; 1 µM).
For `COc1cc2c3c(c1OC)-c1cc4c(cc1CC3N(CC1CC1)CC2c1ccccc1)OCO4` (stereo not shown), the inhibition was -18.2% (5-hydroxytryptamine receptor 5A (HTR5A, Homo sapiens, UniProt P47898); ligand displacement; radioligand; 10 µM).
For `CS(=O)(=O)Nc1cccc(-c2csc(NC(=O)CSc3nc4nccnc4c(=O)n3CCc3ccccc3)n2)c1`, the inhibition was 14% (Atypical kinase COQ8A, mitochondrial (COQ8A, Homo sapiens, UniProt Q8NI60); enzyme activity; inhibitor; 10 µM).
For `CCCNc1nc2ccccc2n1Cc1ccc(Cl)cc1`, the inhibition was 2.14% (DRD4; ligand displacement; 10 µM).
`O=C(CSc1nc2nccnc2c(=O)n1CCc1ccccc1)Nc1nccs1` gave an inhibition of -5% (PI4KA; enzyme activity; inhibitor; 10 µM).
`N#Cc1cc(Cn2c(N3CCCC3)nc3ccccc32)ccc1F` has an inhibition of -0.93% (DRD4; ligand displacement; 10 µM).
With `O=C(Oc1nsnc1N1CCC(c2ccccc2)CC1)N1CCCCC1` the inhibition was 41% (ABHD6; enzyme activity; inhibitor; fluorescence; 1 µM; lysate).
For `O=C(CSc1nc2nccnc2c(=O)n1CCc1ccccc1)Nc1ccccc1`, the inhibition was less than 20% (PI4KA; enzyme activity; inhibitor; 10 µM).
